In ChEMBL document CHEMBL1134556, “(-)3-[4-[2-(Phenoxazin-10-yl)ethoxy]phenyl]-2-ethoxypropanoic acid [(-)DRF 2725]: a dual PPAR agonist with potent antihyperglycemic and lipid modulating activity” (J Med Chem, 2001):

Key:
Type in all cases: ADME, organism-based
[1] = Pharmacokinetic parameter in Male Wistar rats at 10 mg/kg oral administration.; set-up: dose 10 mg/kg, route oral; settings: rat, in vivo
Outline: (§1)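 Male Wistar rats; oral arm fasted 14 h, dosed as suspension in 0.25% CMC; IV arm given via tail vein in DMSO 6.6%/Cremophor ELP 6.6%/ethanol 3.3%/saline 83.3%. Retro-orbital blood drawn at 0.05, 0.5, 1, 2, 4, 6, 8, 10 and 21 h. Parameters include AUC0-∞, Cmax, Tmax, Kel, T1/2, Vd, Cl, f. Mean ± SD, n = 4.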

[2] = (§2) Pharmacokinetic parameter in Male Wistar rats at 3 mg/kg intravenous administration.; set-up: dose 3 mg/kg, route intravenous; settings: rat, in vivo; outline: as §1
Rattus norvegicus = experiment: as §2; set-up: dose 3 mg/kg, route intravenous; settings: in vivo; outline: as §1

## CCO[C@@H](Cc1ccc(OCCN2c3ccccc3Oc3ccccc32)cc1)C(=O)O [RAGAGLITAZAR]
[1]
  AUC: 71400 ng·h/mL
  Cmax: 17200 ng/mL
  Tmax: 1.5 h
  bioavailability: 77%
  half-life: 169 min
  k el: 6.94e-05 s⁻¹
[2]
  AUC: 27800 ng·h/mL
  Cmax: 18300 ng/mL
  clearance: 0.355 mL/min
  half-life: 281 min
  k el: 4.17e-05 s⁻¹
Rattus norvegicus
  Vd: 36.92 mL
